Ins promoter up = insulin promoter activators in MIN6 cells, imaging, high-content screening, mouse beta cells; MIN6 insulin promoter-GFP reporter; active compounds read high; z-score at 5 µM; 0.3% of 190,000 active;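 active means z-score above 3 at 5 µM with at least 500 cells counted in the well; inconclusive means wells under 500 cells, flagged as cytotoxic or low count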
HSV augment = enhancers of HSV replication in host cells, fold increase, host cell viability; HSV replication augmentation in cells; maximum fold increase; 0.005% of 220,000 active; AID 1956, 2009; in the data active means maximum fold increase above about 1.5; inconclusive means no clear call, values can overlap the other calls; tested in PC3 cells
MT stabilizer = microtubule stabilizers in HeLa cells, primary screen, imaging, high-content imaging; AID 2205, 2009; HeLa tubulin immunostaining HCS, 24 h; share of cells brighter than vehicle mean+2SD; % tubulin-high responders, % at 10 µM; 0.83% of 200,000 active;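 active means plate Z-score above 3 for both tubulin-high and condensed-nucleus cell shares, with cell loss under 80%, at 10 µM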;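 further: anti alpha tubulin signal scored within the nucleus-defined area of each cell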
Autophagy mod = autophagy modulators in MEF cells, primary screen, imaging, high-content, MEF GFP-LC3; MEF GFP-LC3 puncta imaging; test concentration mostly 10 µM; calls only at 10 µM (by protocol); 0.98% of 190,000 active;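 active means percentage of spot-positive cells more than 3 SD above its plate mean, without a fluorescence outlier flag or 80% toxicity; inconclusive means no clear call, values can overlap the other calls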
b-catenin transl = modulators of beta-catenin nuclear translocation, primary screen, imaging, HeLa cells, immunofluorescence, high-content; nuclear translocation activity, % at 5 µM; 0.3% of 190,000 active; AID 1665, 2009;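 active means nuclear translocation activity above 50% at 5 µM, with a well cell count of 50 or more; inconclusive means wells under 50 cells across six images, flagged as toxic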;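 further: per-cell ratio of nuclear to cytoplasmic median beta-catenin stain intensity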
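Test system: HeLa cells, endogenous beta-catenin; Compound: single 5 µM dose plus 0.02–20 µM confirmation series; Times: compound exposure 24 h at 37°C; Signal: fluorescence imaging of beta-catenin antibody stain plus DAPI; Read-out: % activation, nuclear-to-cytoplasmic median beta-catenin signal ratio per cell.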
Furin inhibitor = human furin inhibitors, primary screen, biochemical, fluorescence intensity; inhibition, % at 20 µM or 30 µM; 0.061% of 220,000 active; P09958; AID 463115, 2010; purified furin, fluorogenic substrate cleavage; in the data active means inhibition above about 25%
Target sequence (P09958 108-714 limits assumed): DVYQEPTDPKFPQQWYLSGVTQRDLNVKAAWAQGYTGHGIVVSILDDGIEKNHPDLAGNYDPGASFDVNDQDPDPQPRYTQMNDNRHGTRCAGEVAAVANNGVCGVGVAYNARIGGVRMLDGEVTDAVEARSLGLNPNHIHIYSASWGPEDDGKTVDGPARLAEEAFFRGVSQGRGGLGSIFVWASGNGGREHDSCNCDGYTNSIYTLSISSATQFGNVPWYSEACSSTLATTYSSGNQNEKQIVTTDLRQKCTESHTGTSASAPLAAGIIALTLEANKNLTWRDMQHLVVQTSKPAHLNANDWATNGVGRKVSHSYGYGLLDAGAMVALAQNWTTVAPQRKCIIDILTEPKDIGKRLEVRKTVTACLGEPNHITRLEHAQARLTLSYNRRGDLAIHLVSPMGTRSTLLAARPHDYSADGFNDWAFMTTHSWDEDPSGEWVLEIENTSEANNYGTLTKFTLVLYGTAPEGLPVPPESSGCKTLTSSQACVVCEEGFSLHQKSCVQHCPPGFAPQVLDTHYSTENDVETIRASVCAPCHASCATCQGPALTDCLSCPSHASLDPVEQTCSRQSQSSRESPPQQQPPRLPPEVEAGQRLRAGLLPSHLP
A number is an active result; – = inactive; ? = inconclusive; · = not tested or not shown; + = active, no number. Hits are enriched below; roughly 1.9% of the tested compounds scored in any of these assays.

SMILES	Ins promoter up	HSV augment	MT stabilizer	Autophagy mod	b-catenin transl	Furin inhibitor
CN1CCN(c2ccc([N+](=O)[O-])cc2C(=O)N2CCOCC2)CC1	–	·	–	–	–	–
COc1ccccc1-c1cc(C(=O)Nc2cc(C)nn2-c2ccccc2)no1	–	–	47	–	–	–
O=C(Nc1ncn[nH]1)c1cc(S(=O)(=O)Nc2cccc(C(F)(F)F)c2)ccc1Cl	–	–	–	–	–	–
Nc1ccc(N2CCN(c3ccc(Cl)c(Cl)c3)CC2)cc1	–	–	–	+	–	–
CC1CCC(C(C)C)C(OC(=O)C[n+]2cc(-c3ccc(Cl)cc3)n3c2CCCCC3)C1 (centres undefined)	–	–	–	+	–	–
O=C(/C=C/c1cccs1)Nc1nncs1	–	–	·	·	–	–
COc1ccccc1NC(=O)N(Cc1ccco1)Cc1cc2cc(C)cc(C)c2[nH]c1=O	–	–	26	–	–	–
COc1ccc(NC2=C(NCCO)C(=O)c3ccccc3C2=O)cc1	–	–	21	–	–	–
Cc1cc2c(NC(=O)Nc3ccc(C(F)(F)F)cc3)cccc2nn1	–	–	·	·	–	–
Oc1c(C=NCc2ccc(F)cc2)[nH]c2ccc(Br)c(Cl)c12	·	–	–	+	–	–
Oc1ccc(C2=NNC(=NCc3ccc4c(c3)OCO4)SC2)c(O)c1	–	–	–	–	117	–
Cc1ccc(S(=O)(=O)N(C)c2ccc3sc(C)nc3c2)cc1	–	–	18	–	–	–
Cn1nc(-c2ccccc2F)c2cc(C(=O)Nc3ccc4c(c3)OCCO4)sc21	–	–	–	–	·	–
COc1cc(/C=N/NC(=O)c2csc3c2CCCC3)cc(OC)c1O	–	–	–	–	–	–
CCCCn1c(=O)[nH]c(=O)c2c1nc(-c1ccccc1F)n2Cc1ccccc1	–	–	–	–	–	–
CCOc1ccc2[nH]c(=O)c(C(c3nnnn3C3CCCCC3)N3CCN(C)CC3)cc2c1 (centres undefined)	–	·	–	+	–	–
COC(=O)c1ccccc1NC(=O)CNc1cc(Cl)ccc1N1CCOCC1	–	–	–	–	–	–
CO[C@H]1O[C@@H]2O[C@@]3(C)CC[C@H]4[C@H](C)CC[C@@H]([C@H]1C)[C@@]24OO3	·	–	·	·	·	·
COC(=O)c1cc(C(=O)c2ccc(Cl)cc2)n2c(=O)/c(=C\N(C)C)sc12	·	–	–	+	–	–
CCCOc1cc(N(CC)CC)ccc1/C=C(/C#N)c1nc2ccc(C)cc2[nH]1	·	·	–	+	–	–
COc1ccccc1-c1nc(COc2ccc(Cl)cc2Cl)no1	–	–	·	·	–	–
S=C(NCc1ccco1)N1CCN(C/C=C/c2ccccc2)CC1	–	–	–	–	–	–
CC(=O)C1=C(C)NC(SCC(=O)c2ccc(Cl)c(Cl)c2)=C(C#N)C1c1ccco1 (centres undefined)	·	–	–	+	–	–
O=C1OCC2=C1C(c1ccc(F)cc1)c1cc3c(cc1N2)OCCO3 (centres undefined)	–	–	–	–	78	–
CCc1c(C)nc2ncnn2c1Nc1ccc(C)c(C)c1	·	–	–	–	·	–
SMILES	Ins promoter up	HSV augment	MT stabilizer	Autophagy mod	b-catenin transl	Furin inhibitor
Cn1cc(/C=N/NC(=O)c2cccc([N+](=O)[O-])c2)c2ccccc21	–	–	–	–	·	–
CCOC(=O)C(C(=O)OCC)C1CCS(=O)(=O)C1 (centres undefined)	–	–	–	+	–	–
CC1Cc2ccccc2N1C(=O)CNCCCN(C)C (centres undefined)	–	·	–	–	–	–
Cc1ccc(Cn2c(=N)n(CC(O)COc3ccccc3)c3ccccc32)cc1 (centres undefined)	?	–	–	+	·	–
O=C(O)c1ccccc1NC(=O)N1CCOCC1	–	–	–	–	–	–
CCCCN(C)CC(O)Cn1cc(/C=C/C(=O)c2cccs2)c2ccccc21 (centres undefined)	4.8	–	–	–	–	–
CCOc1ccc(OCC)c(NC(=O)CN2CCN(c3cccc(C)c3)C(C)C2)c1 (centres undefined)	–	·	43	–	–	–
CCCCn1c(-c2nonc2N)nc2ccccc21	–	–	–	–	–	–
CCCn1c(SCC(=O)NC2CCCCC2)nnc1-c1ccncc1	3.1	–	–	–	–	–
Cc1ccc(C(=O)NC2c3ccccc3-c3ccccc32)cc1	–	–	24	–	106	–
O=C(N/N=C/c1c[nH]c2ccccc12)c1cc(-c2cccc3ccccc23)n[nH]1	–	–	27	–	–	–
CC(C)C(=O)c1cn(CC(=O)NCC2CCCO2)c2ccccc12 (centres undefined)	–	–	–	–	–	–
COc1c(Cl)cnn(-c2ccc(Cl)c(Cl)c2)c1=O	–	–	–	–	–	–
CCC1=Nc2cc(C(=O)O)ccc2Sc2ccccc21	–	–	–	–	–	–
Clc1ccc2nc(N3CCNCC3)nc(-c3ccccc3)c2c1	–	–	–	–	–	–
CCOc1ccc(NC(=O)C2CCC(C)(C(=O)O)C2(C)C)cc1 (centres undefined)	3.6	–	–	–	–	–
O=C(NCC(c1cccs1)N1CCOCC1)c1ccc(Cl)s1 (centres undefined)	·	–	54.0	–	·	–
COC(=O)c1sc2ccccc2c1-n1cccc1C(=O)C(=O)Nc1ccc(C)cc1	·	–	32	–	·	–
Cc1ccc(CN=Cc2[nH]c3ccc(Br)c(Cl)c3c2O)cc1	·	–	–	+	–	–
CCOC(=O)C(CC)Sc1nnc(COc2ccc(C)cc2)n1-c1ccccc1 (centres undefined)	·	–	–	–	–	28
CC1CCCCC12NC(=O)N(CC(=O)NC(=O)NCc1ccco1)C2=O (centres undefined)	–	–	–	–	–	–
C/C(CC1CC(C)OC1=O)=N\NC(N)=S (centres undefined)	–	–	–	–	–	–
Cc1nn(-c2ccccc2)c2c1C(c1ccc([N+](=O)[O-])cc1)N1C(=N2)C(=O)Nc2ccccc21 (centres undefined)	–	–	–	–	–	–
COCc1ccc(C(=O)N2CCCC(CCC(=O)NCc3ccccc3F)C2)o1 (centres undefined)	–	–	24	–	–	–
Cc1cc2c3c(c1)C1(C(=O)N3C(C)(C)CC2C)C(C#N)=C(N)Oc2n[nH]c(C)c21 (centres undefined)	–	–	17.4	–	·	–
SMILES	Ins promoter up	HSV augment	MT stabilizer	Autophagy mod	b-catenin transl	Furin inhibitor
O=C(NCC(c1cccs1)N1CCOCC1)c1cc([N+](=O)[O-])ccc1Cl (centres undefined)	–	–	–	–	–	–
O=[N+]([O-])c1ccc(Sc2cccc3cccnc23)c([N+](=O)[O-])c1	–	–	–	+	–	–
O=C1[C@H]2CCCC[C@H]2C(=O)N1CCCCN1CCN(c2nsc3ccccc23)CC1	·	–	·	·	·	·
COc1ccc(OC)c(NC(=O)c2cnc(Nc3ccccc3OC)c3ccccc23)c1	–	–	19	–	–	–
Cc1cccc(OCC(O)CN2C(C)(C)CC(O)CC2(C)C)c1 (centres undefined)	–	–	–	+	–	–
Nc1cc2c(cc1C(=O)c1cccc(Br)c1)OCCO2	–	–	15.7	–	–	–
